One compound from ChEMBL document CHEMBL5661979, “Pharmacological inhibition of BMK1 suppresses tumor growth through promyelocytic leukemia protein” (Cancer Cell, 2010) can be followed below.

Calls of active or inactive are those of the source. No cut-off for these calls is given here. A value given as a limit tells only on which side of the number the result lay.

The target of data set [1] is Tyrosine-protein kinase JAK1 (Homo sapiens, UniProt P23458). The data set can be described thus: Inhibition of JAK1 domain 2 in human HeLa cells lysate pre incubated for 15 mins followed by ATP acyl phosphate probe addition and measured after 10 mins by LC-MS/MS analysis. The class given is subcellular.
Data set [2] addresses Serine/threonine-protein kinase 10 (Homo sapiens, UniProt O94804). The data set can be described thus: Inhibition of LOK in human HeLa cells lysate pre incubated for 15 mins followed by ADP acyl phosphate probe addition and measured after 10 mins by LC-MS/MS analysis. The class given is subcellular.
Data set [3] addresses Serine/threonine-protein kinase Nek7 (Homo sapiens, UniProt Q8TDX7). The data set can be described thus: Inhibition of NEK7 in human HeLa cells lysate pre incubated for 15 mins followed by ADP acyl phosphate probe addition and measured after 10 mins by LC-MS/MS analysis. The data set is classed as subcellular.
For the next data set, the target named is Activated CDC42 kinase 1 (Homo sapiens, UniProt Q07912). The data set can be described thus: Inhibition of ACK1 in human HeLa cells lysate at 2 uM pre incubated for 15 mins followed by ADP acyl phosphate probe addition and measured after 10 mins by LC-MS/MS analysis relative to control. The data set is classed as subcellular. The note with it: time 25.0 min. The essentials:
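HeLa cell lysates (5 mg/mL total protein) were preincubated with inhibitor at 0, 0.8, 2, 10 or 50 μM for 15 min. ATP or ADP acylphosphate probe was then added (5 μM final) for 10 min, and reactions were stopped with urea. Up to four fragment ions per kinase probe-peptide were quantified by targeted MS. % inhibition was taken relative to untreated lysate. Run in duplicate.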

For data set [4], the target named is T1, Interleukin-1 receptor-associated kinase 4 (Homo sapiens) (UniProt Q9NWZ3).
T1 sequence (whole entry): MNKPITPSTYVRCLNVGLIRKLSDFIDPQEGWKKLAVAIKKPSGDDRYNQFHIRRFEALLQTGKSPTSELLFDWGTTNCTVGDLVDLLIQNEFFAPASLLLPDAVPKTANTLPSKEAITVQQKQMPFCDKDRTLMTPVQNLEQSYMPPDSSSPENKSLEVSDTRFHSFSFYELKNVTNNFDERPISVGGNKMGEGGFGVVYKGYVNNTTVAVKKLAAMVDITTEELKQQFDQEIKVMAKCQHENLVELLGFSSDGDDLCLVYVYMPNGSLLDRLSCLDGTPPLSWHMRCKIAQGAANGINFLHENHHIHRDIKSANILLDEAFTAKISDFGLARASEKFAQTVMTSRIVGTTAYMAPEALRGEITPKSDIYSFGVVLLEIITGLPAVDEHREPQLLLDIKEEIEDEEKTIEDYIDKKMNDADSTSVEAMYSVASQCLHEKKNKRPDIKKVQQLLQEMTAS
As to the kind of experiment: Inhibition of IRAK4 in human HeLa cells lysate at 2 uM pre incubated for 15 mins followed by ADP acyl phosphate probe addition and measured after 10 mins by LC-MS/MS analysis relative to control. The class given is subcellular. The following applies: time 25.0 min.

The target in data set [5] is Ribosomal protein S6 kinase alpha-3 (Homo sapiens, UniProt P51812). The data set can be described thus: Inhibition of RSK2 domain 1 in human HeLa cells lysate at 2 uM pre incubated for 15 mins followed by ADP acyl phosphate probe addition and measured after 10 mins by LC-MS/MS analysis relative to control. The data set is classed as subcellular. The note with it: time 25.0 min.

Data set [6] concerns the target Protein kinase C iota type (Homo sapiens) (UniProt P41743). The data set can be described thus: Inhibition of PKCiota in human HeLa cells lysate at 2 uM pre incubated for 15 mins followed by ADP acyl phosphate probe addition and measured after 10 mins by LC-MS/MS analysis relative to control. The data set is classed as subcellular. The note with it: time 25.0 min.

The target of data set [7] is T2, Mitogen-activated protein kinase 14 (Homo sapiens, UniProt Q16539). The data set can be described thus: Inhibition of p38a in human HeLa cells lysate at 50 uM pre incubated for 15 mins followed by ATP acyl phosphate probe addition and measured after 10 mins by LC-MS/MS analysis relative to control. The data set is classed as subcellular. The note with it: time 25.0 min.

Data set [8] concerns the target Ribosomal protein S6 kinase alpha-5 (Homo sapiens, UniProt O75582). As to the kind of experiment: Inhibition of MSK1 domain 1 in human HeLa cells lysate at 50 uM pre incubated for 15 mins followed by ATP acyl phosphate probe addition and measured after 10 mins by LC-MS/MS analysis relative to control. The note with it: time 25.0 min. The class given is subcellular.

Data set [9] concerns the target Cyclin-dependent kinase 7 (Homo sapiens, UniProt P50613). As to the kind of experiment: Inhibition of CDK7 in human HeLa cells lysate at 50 uM pre incubated for 15 mins followed by ATP acyl phosphate probe addition and measured after 10 mins by LC-MS/MS analysis relative to control. The class given is subcellular. The following applies: time 25.0 min. Put shortly: (§1)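 KiNativ profiling in HeLa lysate (5 mg/mL total protein). Lysate incubated 15 min with inhibitor at 50, 10, 2, 0.8 or 0 μM. ATP or ADP acylphosphate probe then added (5 μM final) and reacted 10 min. Reaction stopped with urea and analysed by targeted MS, using up to four fragment ions per kinase peptide-probe conjugate. % inhibition taken against untreated lysate. Run in duplicate.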

Data set [10] concerns the target Cyclin-dependent kinase 2 (Homo sapiens, UniProt P24941). The data set can be described thus: Inhibition of CDK2 in human HeLa cells lysate at 10 uM pre incubated for 15 mins followed by ATP acyl phosphate probe addition and measured after 10 mins by LC-MS/MS analysis relative to control. The note with it: time 25.0 min. The class given is subcellular. The essentials:
as §1

Data set [11] concerns the target T3, Dual specificity mitogen-activated protein kinase kinase 6 (Homo sapiens) (UniProt P52564).
T3 sequence (whole entry): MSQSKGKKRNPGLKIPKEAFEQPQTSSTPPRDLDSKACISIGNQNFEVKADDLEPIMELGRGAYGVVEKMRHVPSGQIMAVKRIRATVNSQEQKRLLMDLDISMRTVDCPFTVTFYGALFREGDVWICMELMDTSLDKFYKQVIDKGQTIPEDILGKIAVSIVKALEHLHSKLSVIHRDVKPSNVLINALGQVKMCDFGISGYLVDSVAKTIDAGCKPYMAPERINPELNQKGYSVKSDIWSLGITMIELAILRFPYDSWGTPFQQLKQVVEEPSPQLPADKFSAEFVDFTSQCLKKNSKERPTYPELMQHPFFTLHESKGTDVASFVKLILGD
The data set can be described thus: Inhibition of MAP2K6 in human HeLa cells lysate at 10 uM pre incubated for 15 mins followed by ATP acyl phosphate probe addition and measured after 10 mins by LC-MS/MS analysis relative to control. The class given is subcellular. The following applies: time 25.0 min.

Data set [12] concerns the target T2, Mitogen-activated protein kinase 14. As to the kind of experiment: Inhibition of p38a in human HeLa cells lysate at 2 uM pre incubated for 15 mins followed by ATP acyl phosphate probe addition and measured after 10 mins by LC-MS/MS analysis relative to control. The data set is classed as subcellular. The note with it: time 25.0 min.
Data set [13] in a line: Inhibition of MAP3K2/3 in human HeLa cells lysate at 2 uM pre incubated for 15 mins followed by ATP acyl phosphate probe addition and measured after 10 mins by LC-MS/MS analysis relative to control. The note with it: 25 min, condition cancer.
In data set [14] the target is Serine/threonine-protein kinase DCLK2 (Homo sapiens, UniProt Q8N568). The data set can be described thus: Binding affinity to DCAMKL2 (unknown origin) assessed as dissociation constant by ATP-competition binding assay.
For data set [15], the target named is Serine/threonine-protein kinase PLK4 (Homo sapiens) (UniProt O00444). As to the kind of experiment: Inhibition of recombinant Flag-tagged PLK4 (unknown origin) expressed in HEK293 cells at 0.08 to 10 uM in presence of 32P-gamma-ATP. The note with it: dose 0.08-10 µM. The data set is classed as cell-based.
The nature of data set [16]: Toxicity in C57Bl/6 mouse assessed as effect on alkaline phosphatase level at 50 mg/kg, ip for 14 days (reference value: 51 U/L). The class given is organism-based. The note with it: in vivo, 336 h, time 14 day.
Data set [17] can be described thus: Toxicity in C57Bl/6 mouse assessed as effect on total bilirubin level at 50 mg/kg, ip for 14 days (reference value: 0.3 mg/dl). The data set is classed as organism-based. The following applies: in vivo, 336 h, time 14 day.

T2 sequence (Q16539 whole entry): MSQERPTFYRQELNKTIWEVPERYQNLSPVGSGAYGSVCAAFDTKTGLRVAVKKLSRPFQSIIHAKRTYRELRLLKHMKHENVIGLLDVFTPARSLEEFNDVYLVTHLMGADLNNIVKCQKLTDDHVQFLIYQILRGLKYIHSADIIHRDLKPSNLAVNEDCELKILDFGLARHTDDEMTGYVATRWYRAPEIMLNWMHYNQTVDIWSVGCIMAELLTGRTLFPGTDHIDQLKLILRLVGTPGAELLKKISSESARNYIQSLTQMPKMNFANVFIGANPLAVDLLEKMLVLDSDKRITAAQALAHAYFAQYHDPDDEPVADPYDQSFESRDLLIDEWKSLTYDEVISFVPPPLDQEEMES
Chain of Tyrosine-protein kinase JAK1 (P23458 whole entry, the tested form may be a part): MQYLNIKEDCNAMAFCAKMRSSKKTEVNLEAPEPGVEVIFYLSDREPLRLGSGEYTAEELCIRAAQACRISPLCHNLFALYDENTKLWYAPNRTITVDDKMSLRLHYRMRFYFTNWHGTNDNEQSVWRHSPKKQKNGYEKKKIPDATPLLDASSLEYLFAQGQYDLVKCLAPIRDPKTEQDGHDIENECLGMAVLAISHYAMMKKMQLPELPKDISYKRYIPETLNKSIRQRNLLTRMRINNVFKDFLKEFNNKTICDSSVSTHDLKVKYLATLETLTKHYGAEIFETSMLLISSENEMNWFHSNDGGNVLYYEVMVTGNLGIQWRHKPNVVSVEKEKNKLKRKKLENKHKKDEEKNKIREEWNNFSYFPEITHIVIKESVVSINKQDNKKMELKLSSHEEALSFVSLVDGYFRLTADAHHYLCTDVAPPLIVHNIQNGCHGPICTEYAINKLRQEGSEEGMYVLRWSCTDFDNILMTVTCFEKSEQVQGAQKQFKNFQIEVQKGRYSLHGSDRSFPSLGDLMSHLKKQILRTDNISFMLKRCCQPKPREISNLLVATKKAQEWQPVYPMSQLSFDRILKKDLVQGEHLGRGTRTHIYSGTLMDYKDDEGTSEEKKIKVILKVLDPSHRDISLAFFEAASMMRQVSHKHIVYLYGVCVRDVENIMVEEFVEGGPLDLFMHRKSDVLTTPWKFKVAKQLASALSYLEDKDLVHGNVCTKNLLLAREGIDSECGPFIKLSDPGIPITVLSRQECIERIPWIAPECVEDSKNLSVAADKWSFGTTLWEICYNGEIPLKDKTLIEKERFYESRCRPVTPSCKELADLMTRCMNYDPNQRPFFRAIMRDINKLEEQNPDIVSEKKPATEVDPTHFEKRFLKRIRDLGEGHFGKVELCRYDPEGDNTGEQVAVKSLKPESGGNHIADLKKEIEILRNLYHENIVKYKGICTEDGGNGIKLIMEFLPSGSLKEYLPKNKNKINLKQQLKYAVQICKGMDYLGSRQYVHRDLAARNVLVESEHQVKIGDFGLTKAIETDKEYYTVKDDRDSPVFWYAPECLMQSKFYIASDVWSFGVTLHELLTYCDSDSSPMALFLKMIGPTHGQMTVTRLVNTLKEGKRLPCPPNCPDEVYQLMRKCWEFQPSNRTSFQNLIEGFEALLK
Chain of Serine/threonine-protein kinase Nek7 (Q8TDX7 whole entry): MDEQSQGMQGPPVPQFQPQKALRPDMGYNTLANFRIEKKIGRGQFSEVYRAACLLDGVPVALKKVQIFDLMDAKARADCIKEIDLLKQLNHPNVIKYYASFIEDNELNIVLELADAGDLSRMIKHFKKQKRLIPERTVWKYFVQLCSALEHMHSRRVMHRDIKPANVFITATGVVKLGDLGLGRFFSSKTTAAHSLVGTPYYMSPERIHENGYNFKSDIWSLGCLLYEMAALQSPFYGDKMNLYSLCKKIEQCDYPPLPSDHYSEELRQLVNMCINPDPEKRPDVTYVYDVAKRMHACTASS
Chain of Serine/threonine-protein kinase DCLK2 (Q8N568 whole entry): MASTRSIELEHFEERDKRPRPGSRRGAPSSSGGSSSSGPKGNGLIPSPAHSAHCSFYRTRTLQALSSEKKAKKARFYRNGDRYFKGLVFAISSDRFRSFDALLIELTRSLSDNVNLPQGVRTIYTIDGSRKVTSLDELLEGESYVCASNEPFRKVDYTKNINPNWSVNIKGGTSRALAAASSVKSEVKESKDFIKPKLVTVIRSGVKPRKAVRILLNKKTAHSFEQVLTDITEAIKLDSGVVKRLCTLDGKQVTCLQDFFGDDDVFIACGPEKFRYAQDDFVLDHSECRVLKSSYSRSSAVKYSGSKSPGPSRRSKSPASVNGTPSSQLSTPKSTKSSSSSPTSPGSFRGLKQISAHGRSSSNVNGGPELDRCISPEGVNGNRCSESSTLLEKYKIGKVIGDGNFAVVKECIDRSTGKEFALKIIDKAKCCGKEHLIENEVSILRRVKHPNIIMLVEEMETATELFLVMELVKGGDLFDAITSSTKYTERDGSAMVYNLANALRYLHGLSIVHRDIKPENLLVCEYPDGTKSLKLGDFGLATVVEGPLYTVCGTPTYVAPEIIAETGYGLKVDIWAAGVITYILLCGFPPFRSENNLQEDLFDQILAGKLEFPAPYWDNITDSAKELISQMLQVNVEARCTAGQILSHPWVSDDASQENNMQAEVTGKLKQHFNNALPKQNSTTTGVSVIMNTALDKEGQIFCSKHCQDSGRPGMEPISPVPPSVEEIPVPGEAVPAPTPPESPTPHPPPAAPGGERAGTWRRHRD
Chain of Activated CDC42 kinase 1 (Q07912 whole entry, looked up, the tested form may be a part): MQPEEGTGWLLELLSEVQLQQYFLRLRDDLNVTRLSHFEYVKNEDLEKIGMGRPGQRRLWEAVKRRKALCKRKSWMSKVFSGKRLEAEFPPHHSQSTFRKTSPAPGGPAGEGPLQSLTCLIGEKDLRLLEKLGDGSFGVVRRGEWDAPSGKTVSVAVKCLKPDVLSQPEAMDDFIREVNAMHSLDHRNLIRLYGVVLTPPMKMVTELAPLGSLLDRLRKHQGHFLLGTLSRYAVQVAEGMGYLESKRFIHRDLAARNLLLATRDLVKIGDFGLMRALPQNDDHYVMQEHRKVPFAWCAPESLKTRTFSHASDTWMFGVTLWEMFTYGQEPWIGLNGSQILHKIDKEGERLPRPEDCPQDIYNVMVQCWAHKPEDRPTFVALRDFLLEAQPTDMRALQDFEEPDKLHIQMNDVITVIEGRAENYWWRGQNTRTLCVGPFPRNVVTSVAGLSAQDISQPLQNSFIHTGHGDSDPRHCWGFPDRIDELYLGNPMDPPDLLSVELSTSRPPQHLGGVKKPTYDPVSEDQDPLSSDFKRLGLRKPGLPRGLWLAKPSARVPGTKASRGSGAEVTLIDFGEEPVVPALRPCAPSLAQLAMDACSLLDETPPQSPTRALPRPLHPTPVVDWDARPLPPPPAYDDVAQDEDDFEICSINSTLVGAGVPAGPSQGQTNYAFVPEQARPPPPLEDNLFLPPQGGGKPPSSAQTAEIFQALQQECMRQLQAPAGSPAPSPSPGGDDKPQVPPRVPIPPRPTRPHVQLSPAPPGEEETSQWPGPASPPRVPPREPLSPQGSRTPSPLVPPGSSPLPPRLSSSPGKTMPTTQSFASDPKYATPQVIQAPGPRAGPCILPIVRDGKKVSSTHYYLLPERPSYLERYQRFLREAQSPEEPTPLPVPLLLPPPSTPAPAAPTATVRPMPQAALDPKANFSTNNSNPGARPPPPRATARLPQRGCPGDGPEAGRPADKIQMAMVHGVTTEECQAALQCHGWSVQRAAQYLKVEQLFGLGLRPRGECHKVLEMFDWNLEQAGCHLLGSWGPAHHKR
Chain of Cyclin-dependent kinase 7 (P50613 whole entry, the tested form may be a part): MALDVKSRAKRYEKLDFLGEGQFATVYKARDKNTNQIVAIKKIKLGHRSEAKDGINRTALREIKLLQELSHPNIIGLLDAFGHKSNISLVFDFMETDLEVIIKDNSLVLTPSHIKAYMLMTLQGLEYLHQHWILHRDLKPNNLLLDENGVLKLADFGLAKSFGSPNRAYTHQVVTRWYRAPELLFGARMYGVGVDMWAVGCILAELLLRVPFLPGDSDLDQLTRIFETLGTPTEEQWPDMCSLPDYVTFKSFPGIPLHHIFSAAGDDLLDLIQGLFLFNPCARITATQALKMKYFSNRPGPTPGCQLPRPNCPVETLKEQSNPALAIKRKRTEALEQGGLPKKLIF
Chain of Serine/threonine-protein kinase 10 (O94804 whole entry): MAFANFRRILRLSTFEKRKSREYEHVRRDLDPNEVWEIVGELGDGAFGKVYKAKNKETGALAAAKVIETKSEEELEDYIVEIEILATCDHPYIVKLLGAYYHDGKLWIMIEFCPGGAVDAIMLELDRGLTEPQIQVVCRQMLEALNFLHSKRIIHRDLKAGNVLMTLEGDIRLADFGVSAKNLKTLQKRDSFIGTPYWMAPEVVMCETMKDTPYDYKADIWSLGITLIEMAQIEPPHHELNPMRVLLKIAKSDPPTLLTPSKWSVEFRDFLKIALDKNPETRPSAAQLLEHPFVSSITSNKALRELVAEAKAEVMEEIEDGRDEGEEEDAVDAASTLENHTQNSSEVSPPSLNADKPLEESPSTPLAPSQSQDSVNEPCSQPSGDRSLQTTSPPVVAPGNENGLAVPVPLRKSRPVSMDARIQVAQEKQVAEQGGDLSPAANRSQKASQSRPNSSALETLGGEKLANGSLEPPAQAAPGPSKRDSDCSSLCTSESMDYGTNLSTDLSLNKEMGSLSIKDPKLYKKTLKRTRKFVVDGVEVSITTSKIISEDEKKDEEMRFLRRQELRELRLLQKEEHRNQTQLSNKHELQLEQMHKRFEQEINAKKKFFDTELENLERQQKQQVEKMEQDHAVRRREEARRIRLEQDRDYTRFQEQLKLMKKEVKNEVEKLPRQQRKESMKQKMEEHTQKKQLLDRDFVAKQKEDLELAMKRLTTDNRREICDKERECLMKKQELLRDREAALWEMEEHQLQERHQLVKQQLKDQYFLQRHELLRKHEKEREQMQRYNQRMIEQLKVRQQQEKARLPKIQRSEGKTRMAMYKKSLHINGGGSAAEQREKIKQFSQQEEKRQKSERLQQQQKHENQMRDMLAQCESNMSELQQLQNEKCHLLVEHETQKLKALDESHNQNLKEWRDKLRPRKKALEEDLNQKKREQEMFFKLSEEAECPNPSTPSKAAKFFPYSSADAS

On to `CCOc1cc(N2CCC(O)CC2)ccc1Nc1ncc2c(n1)N(C)c1ccccc1C(=O)N2C`, for which the 50% inhibitory concentration (IC50) in [1], in [2] and in data set [3] was greater than 50 µM throughout. In addition, the inhibition on Activated CDC42 kinase 1 is 24.4%; in [4], 12.7%; in data set [5], 4.9%; in data set [6] it was 18.9%; in data set [7], 31.4%; in data set [8], 4.6%. The inhibition in data set [9] was -0.5%; in data set [10], 6%; in data set [11], -9%; in data set [12], 3.8%. For the same compound, in [13], the inhibition at 2 µM is -2.1%. The dissociation constant Kd in data set [14] was 0.19 µM. In addition, the inhibition entry in data set [15] was “Active”. Also, the values for the Activity in data set [16] and in data set [17] were 235 U/L and 0.3 mg/dL, respectively.

For orientation: IC50 means the point on the concentration scale where inhibition reaches its midpoint. A higher IC50 goes with lower potency. One may read the inhibition as the change of the read-out against control, counted positive when it falls. The term Kd denotes the concentration at which binding is half-saturated.
